Screening data as filed in PubChem.
An excerpt weighted towards active compounds, which were near 0.79% of everything screened.
mIAP inh: blocks mouse intestinal alkaline phosphatase. inhibition, % at 10 µM. purified mouse IAP, CDP-Star luminescence, 30 min. hit rate 0.2% among 330,000. AID 2806;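 active means inhibition of at least 40% at 10 µM in the primary screen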
mIAP activ: mouse IAP activation; muIAP, CDP-Star luminescence, 30 min; hits give high values; 1 = vehicle-only enzyme signal, 0 = enzyme-free wells; activation factor at 10 µM; hit rate 0.24% among 330,000; AID 2805;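 active means activation factor of at least 2 at 20 µM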
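Assay system: mouse IAP enzyme; reagent: chemiluminescent substrate CDP-Star; dosing: test compounds delivered from DMSO solution; schedule: 30 min at room temperature; measured by: luminescence from enzymatic CDP-Star hydrolysis; controls: DMSO-only wells and no-enzyme negative control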
hIAP inh: blocks human intestinal alkaline phosphatase; P09923; purified IAP, CDP-Star luminescence, 30 min; inhibition, % at 10 µM; hit rate 0.12% among 330,000; AID 2544;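 active means inhibition reaching a set limit with compound at 10 µM in the primary screen, cut at about 35% in these data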
Target sequence (P09923 whole entry, looked up): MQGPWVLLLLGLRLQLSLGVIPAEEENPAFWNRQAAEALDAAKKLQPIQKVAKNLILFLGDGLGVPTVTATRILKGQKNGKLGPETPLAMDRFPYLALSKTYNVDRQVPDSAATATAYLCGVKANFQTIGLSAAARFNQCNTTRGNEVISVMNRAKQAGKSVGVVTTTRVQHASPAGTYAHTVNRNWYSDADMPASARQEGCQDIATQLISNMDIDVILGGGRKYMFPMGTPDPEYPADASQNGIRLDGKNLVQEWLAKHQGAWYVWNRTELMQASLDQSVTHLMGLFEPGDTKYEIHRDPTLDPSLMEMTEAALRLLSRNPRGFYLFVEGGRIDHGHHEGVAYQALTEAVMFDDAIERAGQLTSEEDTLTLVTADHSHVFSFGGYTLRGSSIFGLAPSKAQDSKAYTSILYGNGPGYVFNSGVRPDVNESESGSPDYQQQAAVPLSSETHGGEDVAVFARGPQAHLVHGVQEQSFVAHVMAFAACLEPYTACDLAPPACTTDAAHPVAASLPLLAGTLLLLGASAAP
bIAP act: intestinal alkaline phosphatase (bovine) activation | purified bovine IAP, CDP-star luminescence, 30 min; hits give high values; fold of DMSO-control signal, blank-subtracted | activation factor at 20 µM | hit rate 0.17% among 200,000 | AID 1016;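 active means activation factor of 2 or more at 20 µM, a signal rise over negative controls twice the positive control's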
hIAP activ: increases human intestinal alkaline phosphatase activity; purified human IAP, CDP-Star luminescence, 30 min; hits give high values; 1 = vehicle-only enzyme, 0 = enzyme-free background; activation factor at 10 µM; hit rate 0.16% among 330,000; AID 2524;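 active means activation factor of the enzyme at least 2-fold when tested at 20 µM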
bIAP inh: blocks bovine intestinal alkaline phosphatase activity; 190,000 tested, under 10 active; purified bovine IAP, CDP-star luminescence, 30 min; inhibition, % at 20 µM; AID 1019;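 active means over 50% inhibition of intestinal alkaline phosphatase at 20 µM in the single-dose screen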
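test system = bovine IAP enzyme | medium = DEA buffer 100 mM, pH 9.8, with MgCl2 1.0 mM, ZnCl2 0.02 mM | detection = luminescence | dosing = single compound dose of 20 µM, 2% DMSO final | incubation = 30 min reaction at room temperature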
mIAP inh conf: mouse IAP inhibition confirmation; purified mouse IAP, CDP-Star luminescence, 30 min; inhibition, % at 10 µM; shares compounds with mIAP inh; hit rate 4.7% among 11,000;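 active means inhibition of at least 40% at 10 µM in either of the two replicates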
Numbers stand for hits; - = inactive; . = no result given.

SMILES	mIAP inh	mIAP activ	hIAP inh	bIAP act	hIAP activ	bIAP inh	mIAP inh conf
CCOc1ccc(CCNC(=O)COC(=O)CSc2ccccc2C)cc1OCC	-	-	-	.	-	.	.
COc1cccc(NC(=S)NCCC(c2ccccc2)c2ccccc2)c1	-	6.2	-	-	-	-	-
CCCCNC(=O)Nc1ccc2c(c1)N(C)C(=O)c1ccccc1S2	-	2.7	-	.	-	.	-
COc1ccc2cc(S(=O)(=O)NCc3cccnc3)ccc2c1	-	-	-	.	-	.	.
CCN1/C(=C/C=C/c2oc3ccc(-c4ccccc4)cc3[n+]2CC)Oc2ccc(-c3ccccc3)cc21	65	-	-	-	-	-	50
CCOC(=O)c1sc(N=NC2=C(O)CC(C)(C)CC2=O)c(C(=O)OCC)c1C	-	4	-	-	-	-	-
O=c1c(O)c(-c2cc(O)c(O)c(O)c2)oc2cc(O)cc(O)c12	75	-	-	.	-	.	75
N#Cc1c(SCC(=O)Nc2nc3ccccc3s2)sc2c(O)cc(=O)[nH]c12	61	-	-	.	-	.	73
CCCOc1ccc(C(=O)NCC(c2ccco2)N(C)C)cc1OC (configuration not stated)	-	-	-	-	-	-	.
N#Cc1c(SCC(=O)Nc2nccs2)sc2c(O)cc(=O)[nH]c12	48	-	-	.	-	.	63
CC1CCCC(NC(=S)Nc2ccc(SC(F)F)cc2)C1C (configuration not stated)	-	8.1	-	-	-	-	-
C/C(=C\c1ccccc1)C(=O)Nc1ccc(S(=O)(=O)Nc2ncccn2)cc1	-	-	-	-	-	-	.
Nc1c(C(=O)Nc2ccc(Br)cc2)sc2nc(-c3ccco3)ccc12	-	-	-	-	-	-	.
COc1ccc(NC2CCCN(C(=O)c3cccc(C)n3)C2)cc1OC (configuration not stated)	-	-	-	.	-	.	.
CC(=C\c1ccco1)/C=C1/SC(=S)N(CC(=O)O)C1=O	51	-	-	.	-	.	50
COC(=O)c1cccc(NC(=S)NCCC2=CCCCC2)c1	-	-	-	-	-	-	.
CC1CC(=O)c2c(cc3c(-c4c(O)cc(O)c5c(O)c6c(cc45)OC(C)CC6=O)c(O)cc(O)c3c2O)O1 (configuration not stated)	42	-	-	-	-	-	68
Cc1ccc(NC(=O)c2nc[nH]c2C(=O)NCCCNC(=O)c2[nH]cnc2C(=O)Nc2ccc(C)cc2)cc1	-	-	-	.	-	.	.
CC(C)Oc1ccc(CNC(=S)Nc2ccccc2)cc1Cl	-	-	-	.	-	.	.
Cc1ccc(C2=NC(=O)/C(=C/c3cc(O)c(O)c(Br)c3)S2)cc1	53	-	-	-	-	-	60
CC(=O)NCc1ccc(-c2csc(N)n2)s1	72	-	-	-	-	-	77
Cc1cc(-c2ccco2)n(-c2ccccc2)n1	-	-	-	-	-	-	.
Cc1ccc(NC(=O)CCNS(=O)(=O)c2ccc3[nH]c(=O)oc3c2)cc1F	42	-	-	.	-	.	51
CC(C(=O)N(C)C1CCS(=O)(=O)C1)N1C(=O)/C(=C/c2ccco2)SC1=S (configuration not stated)	40	-	-	.	-	.	50
CCOC(=O)C1(CCc2ccccc2)CCN(C(=O)Cc2nonc2C)CC1	-	-	-	-	-	-	.
SMILES	mIAP inh	mIAP activ	hIAP inh	bIAP act	hIAP activ	bIAP inh	mIAP inh conf
O=C(CN1C(=O)/C(=C/c2ccco2)SC1=S)NC1CCS(=O)(=O)C1 (configuration not stated)	58	-	-	.	-	.	79
COc1ccc(CC(=O)Nc2ccc(S(=O)(=O)N3CCCCC3)cc2)cc1OC	-	-	-	.	-	.	.
CCn1c(SCC(=O)c2ccc(O)c(O)c2)nnc1-c1ccccc1OC	44	-	-	-	-	-	63
Cn1nc(OC(=O)Nc2cccc(Cl)c2)cc1C(F)(F)F	-	3.4	-	-	-	-	-
NS(=O)(=O)c1ccc(-c2ccc(/C=C3\NC(=S)NC3=O)o2)cc1	90	-	-	.	-	.	77
Cc1ccc(-c2csc(N)n2)s1	68	-	-	-	-	-	78
CCS(=O)(=O)n1nc(-c2ccco2)nc1SC	-	-	-	-	-	-	36
CCOc1ccc(C(C)NC(=S)NC2CCCCC2)cc1 (configuration not stated)	-	-	-	-	-	-	.
CC(C)(C)C1=CC=C(C(C)(C)C)C(=O)C1=O	-	-	-	.	-	.	.
Cc1ccc(NC(=O)CCNS(=O)(=O)c2ccc3[nH]c(=O)oc3c2)c(Cl)c1	59	-	-	.	-	.	62
COc1cc(/C=C/C(=O)CC(=O)/C=C/c2ccc(O)c(OC)c2)ccc1O	58	-	.	-	.	-	49
CCOC(=O)c1cnc(SCC(=O)c2ccc(C)cc2)nc1N	-	-	-	-	-	-	.
O=C(N/N=C/c1ccc([N+](=O)[O-])o1)c1ccc(NS(=O)(=O)c2cccs2)cc1	50	-	-	.	-	.	59
C[C@@H](C(=O)Nc1ccc2ccccc2c1)[C@H]1C[C@]1(C)[C@H](NC(=O)c1cccnc1)c1ccccc1	-	-	-	-	-	-	.
O=C(Nc1ccncc1)Nc1cccc(F)c1	-	-	-	.	-	.	.
COCCn1nnnc1C(c1cc2cc(C)ccc2[nH]c1=O)N1CCc2ccccc21 (configuration not stated)	-	-	-	-	-	-	.
C[C@H](CO)N1C[C@H](C)[C@@H](CN(C)S(=O)(=O)c2ccccc2)Oc2ccc(NC(=O)Cc3ccccc3)cc2C1=O	-	-	-	.	-	.	.
O=C(NC1CC(=O)c2sccc21)c1ccc(Cl)cc1Cl (configuration not stated)	-	-	-	-	-	-	.
Cc1ccc(CN2[C@@H](c3ccccc3)COCCS2(=O)=O)cc1	-	-	-	.	-	.	.
